Legend:
[1] = target: Transthyretin (Homo sapiens) (UniProt P02766); experiment: Percentage of WT-TTR (3.6 uM) amyloid fibril formation at pH 4.4 upon incubation with the compound (7.2 uM); compound is unstable
Summary of the method: (§1)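 WT-TTR (7.2 µM, 0.4 mg/mL) in 10 mM phosphate pH 7.2, 100 mM KCl, 1 mM EDTA was preincubated 30 min at 37 °C with inhibitor added from a 1.44 mM DMSO stock. An equal volume of 200 mM acetate pH 4.2 brought the sample to pH 4.4 (3.6 µM TTR, 7.2 µM compound final). Left 72 h at 37 °C, vortexed, turbidity read at 350 and 400 or 500 nm. Run in duplicate or triplicate.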

[2] = target: Transthyretin (Homo sapiens) (UniProt P02766); experiment: Binding stoichiometry to TTR in human blood plasma determined by antibody capture/HPLC method; format: cell-free
Summary of the method: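 Human blood plasma spiked to 10.8 µM test compound from a 2.16 mM DMSO stock and incubated 24 h at 37 °C. Plasma was precleared with plain Sepharose for 1 h at 4 °C, then split into three aliquots for anti-TTR antibody-resin capture (20 min, 4 °C) in 10 mM Tris pH 8.0, 140 mM NaCl. Resin washed, eluted with 100 mM triethylamine pH 11.5, eluate analysed by HPLC for compound:TTR stoichiometry.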

[3] = target: Transthyretin (Homo sapiens) (UniProt P02766); experiment: Percentage compound remaining at the conclusion of the acid-mediated fibril formation assay (72 h), assay conditions compound (7.2 uM), WT-TTR (3.6 uM, pH 4.4, 37C)
Summary of the method: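 Compound at 7.2 µM was incubated in the dark with or without 3.6 µM WT-TTR under acid fibril conditions (pH 4.4, 37 °C, 72 h). Analytical RP-HPLC peak area of the compound at the end was compared with the area at the start. Measurement error stated as 4%.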

[4] = target: Transthyretin (Homo sapiens) (UniProt P02766); experiment: Percentage compound remaining at the conclusion of the acid-mediated fibril formation assay (72 h), assay conditions compound (7.2 uM), WT-TTR (3.6 uM, pH 7.2, 37C)
Summary of the method: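 Compound at 7.2 µM was incubated in the dark with 3.6 µM WT-TTR at 37 °C for 72 h, with the buffer held at pH 7.2. Analytical RP-HPLC peak area of the compound at the end was compared with the area at the start.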

[5] = target: Transthyretin (Homo sapiens) (UniProt P02766); experiment: Percentage of WT-TTR (3.6 uM) amyloid fibril formation at pH 4.4 upon incubation with the compound (7.2 uM); summary of the method: as §1

Row | Formation [1] | Binding stoichiometry [2] | Activity [3] [%] | Activity [4] [%] | Formation [5] [%] | SMILES
1 | Unstable |  |  |  |  | O=C(O)c1ccccc1/C=N/Oc1ccccc1C(=O)O
2 |  | 1.38 | 83 | 76 | 3 | O=C(O)c1ccc(/C=N/Oc2ccccc2C(F)(F)F)cc1
